Data published in ChEMBL document CHEMBL3272036, “Reactions of 2-acyloxyisobutyryl halides with nucleosides. Synthesis and biological evaluation of some 3"-acyl and 3',5'-diacyl derivatives of 1-beta-D-arabinofuranosylcytosine” (J Med Chem, 1976).
≈ marks a conversion by molar mass, not a printed value. Calls of active or inactive are those of the source. The rule behind the calls is not given here.

Tests used:
[1] = tested on: L1210; assay: Antitumor activity against mouse L1210 cells allografted in BDF1 mouse assessed as increase in life span at 100 mg/kg, ip administered as single dose relative to vehicle-treated control; assay type: functional; settings: route intraperitoneal
In short: (§1)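 Single intraperitoneal injection given 24 h after the leukemic cells were introduced, at 100, 200, 500 or 1000 mg/kg. Read-out is % increase in life span (ILS), with the count of 30-day survivors per group recorded (group sizes 7–8 mice).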

[2] = tested on: L1210; assay: Antitumor activity against mouse L1210 cells allografted in BDF1 mouse assessed as survival at 50 mg/kg, ip administered as single dose measured on day 30 relative to vehicle-treated control; assay type: functional, organism-based; parameters: dose 50 mg/kg
[3] = tested on: Herpesviridae sp.; assay: Antiviral activity against Herpes Simplex virus HF infected in African green monkey BGM cells assessed as plaque reduction measured on day 5 by disk diffusion assay; assay type: functional; settings: 120 h, read-out: ED50 (the source's name)
[4] = tested on: L1210; assay: Antitumor activity against mouse L1210 cells allografted in BDF1 mouse assessed as increase in life span at 200 mg/kg, ip administered as single dose relative to vehicle-treated control; assay type: functional; settings: route intraperitoneal; in short: as §1
[5] = tested on: Vaccinia virus; assay: Antiviral activity against Vaccinia virus IHD infected in African green monkey BGM cells assessed as plaque reduction measured on day 5 by disk diffusion assay; assay type: functional; settings: Orthopoxvirus vaccinia, 120 h, read-out: ED50 (the source's name)
[6] = tested on: HeLa; assay: Cytotoxicity against human HeLa cells after 48 hrs by Coulter counter analysis; assay type: functional; settings: read-out: ED50 (the source's name)
[7] = tested on: L1210; assay: Antitumor activity against mouse L1210 cells allografted in BDF1 mouse assessed as survival at 200 mg/kg, ip administered as single dose measured on day 30 relative to vehicle-treated control; assay type: functional, organism-based; parameters: dose 200 mg/kg
In short: (§2)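 Leukemic L1210 cells were introduced into mice. Each compound was then given as a single intraperitoneal injection 24 h later. Activity is expressed as % increase in life span (ILS), with the count of 30-day survivors per group. Doses tested were 100, 200, 500 and 1000 mg/kg.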

[8] = tested on: L1210; assay: Antitumor activity against mouse L1210 cells allografted in BDF1 mouse assessed as survival at 1000 mg/kg, ip administered as single dose measured on day 30 relative to vehicle-treated control; assay type: functional, organism-based; parameters: dose 1000 mg/kg; in short: as §2
[9] = tested on: L1210; assay: Antitumor activity against mouse L1210 cells allografted in BDF1 mouse assessed as survival at 500 mg/kg, ip administered as single dose measured on day 30 relative to vehicle-treated control; assay type: functional, organism-based; parameters: dose 500 mg/kg; in short: as §2
[10] = tested on: L1210; assay: Antitumor activity against mouse L1210 cells allografted in BDF1 mouse assessed as increase in life span at 500 mg/kg, ip administered as single dose relative to vehicle-treated control; assay type: functional; settings: route intraperitoneal; in short: as §1
[11] = tested on: L1210; assay: Antitumor activity against mouse L1210 cells allografted in BDF1 mouse assessed as survival at 100 mg/kg, ip administered as single dose measured on day 30 relative to vehicle-treated control; assay type: functional, organism-based; parameters: dose 100 mg/kg; in short: as §2
[12] = tested on: L1210; assay: Antitumor activity against mouse L1210 cells allografted in BDF1 mouse assessed as increase in life span at 1000 mg/kg, ip administered as single dose relative to vehicle-treated control; assay type: functional; settings: route intraperitoneal; in short: as §1
[13] = tested on: L1210; assay: Chemotherapeutic index, ratio of ILSmax for antitumor activity against mouse L1210 cells allografted in BDF1 mouse to ILS30 for antitumor activity against mouse L1210 cells allografted in BDF1 mouse; assay type: functional
In short: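 Dose-response curves were determined in L1210-bearing mice, each receiving a single ip injection 24 h after leukemic cell introduction. Chemotherapeutic index = the dose producing maximum % ILS divided by the dose giving 30% ILS.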

[14] = tested on: L1210; assay: Antitumor activity against mouse L1210 cells allografted in ip dosed mouse administered as single dose relative to vehicle-treated control; assay type: functional; in short: as §2

Row | SMILES | ILS at 100 mg/kg [1] [%] | Activity [2] | EC50 [3] [nM] | ILS at 200 mg/kg [4] [%] | EC50 [5] [nM] | EC50 [6] [µg/mL] | Activity [7] | Activity [8] | Activity [9] | ILS at 500 mg/kg [10] [%] | Activity [11] | ILS at 1000 mg/kg [12] [%] | Ratio [13] | ILS30 [14] [mg/kg] | ILSmax [14] [mg/kg]
1 | CCCCCCCC/C=C/CCCCCCCC(=O)OC[C@H]1O[C@@H](n2ccc(N)nc2=O)[C@@H](O)[C@@H]1OC(=O)CCCCCCC/C=C/CCCCCCCC | 14 | inactive | > 30000 | > 253 | > 30000 | 2.5 (≈ 3.24 µM) |  |  |  |  |  |  |  |  | 
2 | Nc1ccn([C@@H]2O[C@H](CO)[C@@H](O)[C@@H]2O)c(=O)n1 [CYTARABINE] | 8 |  | 160 | 7 | 70 | 0.05 (≈ 0.206 µM) | inactive | inactive | inactive | 16 | inactive | 34 |  |  | 
3 | CCCCCCCC/C=C\CCCCCCCCCCCC(=O)O[C@H]1[C@H](O)[C@H](n2ccc(N)nc2=O)O[C@@H]1CO | > 280 |  | > 30000 | > 280 | 17500 | 0.16 (≈ 0.284 µM) | Active | inactive | inactive | -34 | Active |  |  |  | 
4 | CCCCCCCCCC(=O)O[C@H]1[C@H](O)[C@H](n2ccc(N)nc2=O)O[C@@H]1CO | > 241 |  | 340 | > 224 | 100 | 0.09 (≈ 0.226 µM) |  | inactive |  | > 161 |  | -23 | 30 | 5 | 150
5 | CCCCCCCC/C=C\CCCCCCCC(=O)OC[C@H]1O[C@@H](n2ccc(N)nc2=O)[C@@H](O)[C@@H]1OC(=O)CCCCCCC/C=C\CCCCCCCC.Cl | 70 | inactive | > 30000 | > 190 | 17500 | 1.1 |  |  |  |  |  |  |  |  | 
6 | CCCCCCCCCC(=O)OC[C@H]1O[C@@H](n2ccc(N)nc2=O)[C@@H](O)[C@@H]1O | 59 |  | 860 | > 114 | 180 | 0.1 (≈ 0.252 µM) |  |  |  | > 122 | inactive | -45 | 25 | 20 | 500
7 | CCCCCCCCCCCCCCCCCCCCCC(=O)OC[C@H]1O[C@@H](n2ccc(N)nc2=O)[C@@H](O)[C@@H]1O | > 228 |  | 12000 | > 295 | 450 | 0.04 (≈ 0.0707 µM) | Active | inactive | Active | > 295 |  | 45 | 500 | 1 | 500
8 | CCCCCCCCCCCCCCCC(=O)O[C@H]1[C@H](O)[C@H](n2ccc(N)nc2=O)O[C@@H]1CO | > 295 |  | 670 | > 295 | 140 | 0.24 (≈ 0.498 µM) | Active | inactive | inactive | -20 | Active | -19 | 200 | 1 | 200
9 | CCCCCCCCCCCC(=O)O[C@H]1[C@H](O)[C@H](n2ccc(N)nc2=O)O[C@@H]1CO | > 258 | Active | 250 | > 257 | 50 | 0.08 (≈ 0.188 µM) |  | inactive |  |  |  | -28 |  |  | 
10 | CCCCCCCC(=O)O[C@H]1[C@H](O)[C@H](n2ccc(N)nc2=O)O[C@@H]1CO | 34 |  | 640 | 48 | 110 | 0.1 (≈ 0.271 µM) | inactive | inactive | inactive | 37 | inactive | 11 |  |  | 
11 | CCCCCC(=O)O[C@H]1[C@H](O)[C@H](n2ccc(N)nc2=O)O[C@@H]1CO | 5 | inactive | 1500 | 21 | 480 | 0.05 (≈ 0.146 µM) | inactive |  |  |  |  |  |  |  | 
12 | CCCCCCCCCCCCCCCCCCCCCC(=O)O[C@H]1[C@H](O)[C@H](n2ccc(N)nc2=O)O[C@@H]1CO | > 200 |  | > 30000 | > 215 | > 30000 | 1.1 (≈ 1.94 µM) |  | Active |  |  |  | > 240 | 1000 | 2 | 2000
13 | CCCCCCCCCCCCCCCC(=O)OC[C@H]1O[C@@H](n2ccc(N)nc2=O)[C@@H](O)[C@@H]1O | > 257 |  | 1140 | > 224 | 300 | 0.08 (≈ 0.166 µM) |  |  | inactive | -40 | Active |  | 75 | 2 | 150
